# Screening results (PubChem BioAssay)
# This is a sample that favours compounds with a hit; in the whole collection about 1.4% have one here.
# Rev-erbA mod: modulators of human Rev-erb alpha DNA binding | activity, % at 10 µM | Rev-erbα–FITC-DNA binding, fluorescence polarization, 90 min | P20393 | AID 1259318 | actives 0.79% (n = 370,000);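 active = activity above about 14%, limit read from the data; passing the limit was not always enough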;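 note: 0% = DMSO wells with 35 nM protein and 100% = DMSO wells with 750 nM protein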
# Target sequence (P20393 whole entry, looked up): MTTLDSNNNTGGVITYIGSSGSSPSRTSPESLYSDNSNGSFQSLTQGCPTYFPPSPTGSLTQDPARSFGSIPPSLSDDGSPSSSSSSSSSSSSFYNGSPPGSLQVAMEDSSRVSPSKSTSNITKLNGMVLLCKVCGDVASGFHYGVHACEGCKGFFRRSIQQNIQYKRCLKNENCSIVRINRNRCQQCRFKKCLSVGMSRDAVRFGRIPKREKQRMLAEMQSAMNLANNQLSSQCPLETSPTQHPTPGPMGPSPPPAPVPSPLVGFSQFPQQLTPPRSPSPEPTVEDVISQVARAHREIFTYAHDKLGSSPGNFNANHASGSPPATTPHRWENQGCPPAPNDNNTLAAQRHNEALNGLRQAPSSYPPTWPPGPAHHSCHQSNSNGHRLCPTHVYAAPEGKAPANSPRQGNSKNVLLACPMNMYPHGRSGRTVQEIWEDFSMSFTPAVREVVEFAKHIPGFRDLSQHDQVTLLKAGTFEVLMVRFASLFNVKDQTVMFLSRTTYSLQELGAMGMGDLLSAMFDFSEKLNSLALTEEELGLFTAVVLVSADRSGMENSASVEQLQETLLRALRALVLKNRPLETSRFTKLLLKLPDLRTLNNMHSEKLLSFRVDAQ
# NR2E3 ag-1: agonists of human NR2E3 nuclear receptor | Q9Y5X4 | CHO-S Gal4-NCOR/VP16-NR2E3 two-hybrid, luciferase | inhibition of corepressor binding, % at 3.98 µM | actives 0.35% (n = 360,000);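 active = inhibition above the mean of all tested compounds plus 3 SD, cut at about 70% in these data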;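 note: 0% = DMSO with NR2E3 transfected cells and 100% = cells lacking NR2E3 construct; higher means lower luciferase signal from less NR2E3 corepressor binding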
# NR2E3 ag-2: NR2E3 (human) agonism; actives 0.12% (n = 320,000); AID 2300; GST-NR2E3/biotin-RetCOR TR-FRET, 1536-well; inhibition of corepressor binding, % at 4.78 µM;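 active = percent inhibition above the cutoff of mean plus 3 SD of all tested compounds, set per screening campaign, cut at about 20% in these data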;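 note: 0% = DMSO wells and 100% = biotin wells as full block of FRET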
#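 Format: 1536-well format; test system: GST-NR2E3 and biotin-RetCOR proteins; read-out basis: percent inhibition of TR-FRET ratio; timing: 5 h incubation at 4 °C; detection: time-resolved FRET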
# PG9 Ab binder: PG9 antibody binding by small molecule | TR-FRET gp120-PG9 antibody binding | inhibition, % at 6.7 µM | actives 0.43% (n = 360,000); in the data active = inhibition above about 8.5%
# NR1D1 mod conf: Rev-erb alpha (human) modulation, hit confirmation; actives 61% (n = 3,000); shares compounds with Rev-erbA mod; Rev-erb alpha FITC-DNA binding, fluorescence polarization, 90 min; activation, % at 25 µM; AID 1259319;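 active = activation at or above a set limit, or at least 3 SD above the negative control mean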;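 note: 0% = 35 nM protein with DMSO and 100% = 750 nM protein high control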
# RORg DNA counter: counter-screen for Rev-erb alpha modulators: RORgamma DNA binding. shares compounds with Rev-erbA mod. purified RORgamma protein-FITC-DNA binding, fluorescence polarization. IC50, µM. actives 8% (n = 910). AID 1259320;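 active = Compounds whose fitted half-maximal concentration for disrupting protein-DNA binding is below 10 micromolar; the record names Rev-erb in its text, so the target is in doubt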
# * marks the source's active call; other numbers are inactive results; i = inactive; nt = no result given.
SMILES,Rev-erbA mod,NR2E3 ag-1,NR2E3 ag-2,PG9 Ab binder,NR1D1 mod conf,others
CCC[n+]1cn(/C(C(=S)Nc2cccc(Cl)c2C)=C(/[O-])c2ccc(OC)c(OC)c2)c2ccccc21,-2,3,1,1,nt,
Cc1sc2nc(SCC(=O)Nc3ccc(S(=O)(=O)NCCCC(=O)O)cc3)[nH]c(=O)c2c1C,4,11,2,0,nt,
CCN1C(=O)c2cccc3c(Cl)ccc(c23)C1=O,41*,3,3,1,30*,
CCOC(=O)c1nn(-c2ccccc2)c(=O)cc1SC(C)C,-1,-4,1,1,nt,
CC(=O)Oc1ccc(/C=N\NC(=O)c2cc3c(ccc4ccccc43)o2)cc1,33*,19,0,-2,33*,RORg DNA counter=>40
O=c1c2cnn(-c3ccccc3)c2nc(-c2cccs2)n1-c1ccc(Cl)cc1,23*,-6,1,0,10,
CCOC(=O)C1=C(C)OC(N)=C(C#N)C1C1CCCCC1 (centres undefined),6,-56,1,0,nt,
CCOc1cccc(-c2nnc3sc(-c4cccs4)nn23)c1,29*,-7,-3,1,20*,
Cc1ccc2nc(SCC(=O)N3c4ccccc4CC3C)c(C)cc2c1 (centres undefined),28*,-19,2,0,8,
Cc1ccc(-n2c(SCC(=O)Nc3cccc(S(=O)(=O)NC4=NCCCCC4)c3)nc3ccccc3c2=O)cc1,80*,-7,0,-3,42*,RORg DNA counter=>40
CCOC(=O)c1sc2ccc(S(=O)(=O)N3CC(C)CC(C)C3)cc2c1N (centres undefined),28*,6,0,-1,18*,
Cc1c(C#N)c(O)[nH]c(=O)c1N=Nc1ccc(S(N)(=O)=O)cc1,26*,-10,3,-2,17*,
COc1ccc(OCC(=O)NNC(=S)NC(=O)C2CC2)cc1,-5,17,nt,-2,nt,
Cc1ccc(S(=O)(=O)Nc2ccc(N3CCCCC3)cc2)cc1,-3,31,3,-1,nt,
COCCNC(=S)N(Cc1cc2cc(C)ccc2n2nnnc12)C1CCCC1,54*,-30,-1,-1,22*,
Cc1ccc(NC(=S)Nc2ccc(S(=O)(=O)N3CCOCC3)cc2)cc1S(=O)(=O)N1CCOCC1,17*,16,4,-1,-5,
COc1ccc(-n2c3c(cc(C(=O)NCC(=O)c4ccccc4)c2=O)C(=O)CC(C)(C)C3)cc1,19*,2,1,0,8,
COc1ccc(-n2nc(C(=O)NCC(=O)Nc3ccccn3)c3ccccc3c2=O)cc1Cl,66*,-3,nt,1,45*,RORg DNA counter=i
COc1ccc(CNC(C)(C)C)cc1Cl,2,2,1,-1,nt,
NC(=O)COc1ccc(/C=N\NC(=O)c2ccc(-c3ccccc3)cc2)cc1,35*,-4,0,2,21*,
Cc1ccc(Nc2nc3ccccc3nc2-n2nc(C)cc2C)cc1,4,-16,1,0,nt,
CCc1ccc(S(=O)(=O)Nc2c(C)nn(C)c2C)cc1,0,0,0,1,nt,
CN1CCS/C1=C/C=C1/SC(=S)N(Cc2ccccc2)C1=O,188*,-65,-3,-3,169*,RORg DNA counter=>40
CCOC(=O)CSc1nc2cc3c(cc2cc1CC)OCCO3,11,3,3,3,nt,
Cc1csc(NC(=O)c2cc3c(C)nn(Cc4ccccc4Cl)c3s2)n1,22*,-10,-2,2,17*,
Cc1ccc(C(=O)NC2CCCN(c3ccc(C(F)(F)F)cn3)C2)cn1 (centres undefined),3,11,4,-1,nt,
O=C(CN1C(=O)NC2(CCCCC2)C1=O)Nc1ccc(S(=O)(=O)N2CCOCC2)cc1,-1,16,1,0,nt,
N#Cc1cc2ccccc2nc1SCC(=O)Nc1ccc(S(=O)(=O)N2CCCC2)cc1,30*,-15,2,0,24*,
COc1cc(C=O)c(Br)cc1OCc1ccc(C)cc1,18*,-106,13,1,7,
COc1cccc(-c2cc(-c3cccnc3)c(C#N)c(N)n2)c1,-8,-17,-2,-1,nt,
